Results: ChEMBL document CHEMBL4392826, “Prototyping kinase inhibitor-cytotoxin anticancer mutual prodrugs activated by tumour hypoxia: A chemical proof of concept study” (Bioorg Med Chem Lett, 2019)

Experiments:
[1] = Ratio of test compound IC50 to melphalan IC50 for human SW620 cells incubated for 4 hrs under aerobic condition followed by compound washout and measured after 5 days by SRB assay; assay type: ADME, cell-based, SW-620; details: read-out: Ratio IC50
Summary of the method: (§1)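 Deactivation ratio: aerobic IC50 of the prodrug divided by the aerobic IC50 of the parent control cytotoxin, in the same cell line (MDA-MB-468 or SW620).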

[2] = Ratio of test compound IC50 to melphalan IC50 for human MDA-MB-468 cells incubated for 4 hrs under aerobic condition followed by compound washout and measured after 5 days by SRB assay; assay type: ADME, cell-based; details: read-out: Ratio IC50; summary of the method: as §1
[3] = tested on: MDA-MB-468; test: Selectivity ratio of IC50 for human MDA-MB-468 cells under aerobic condition to IC50 for human MDA-MB-468 cells under hypoxic condition
Summary of the method: (§2)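 Hypoxic cytotoxicity ratio: aerobic IC50 divided by anoxic IC50 in the same cell line (MDA-MB-468 or SW620).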

[4] = tested on: SW-620; test: Cytotoxicity against human SW620 cells incubated for 4 hrs under hypoxic condition followed by compound washout and measured after 5 days by SRB assay; assay type: functional, cell-based
Summary of the method: (§3)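 Antiproliferative IC50 in MDA-MB-468 triple-negative breast or SW620 colon cancer cells, exposed under aerobic or anoxic conditions; mean ± std dev, n = 3.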

[5] = tested on: SW-620; test: Selectivity ratio of IC50 for human SW620 cells under aerobic condition to IC50 for human SW620 cells under hypoxic condition; summary of the method: as §2
[6] = tested on: MDA-MB-468; test: Cytotoxicity against human MDA-MB-468 cells incubated for 4 hrs under hypoxic condition followed by compound washout and measured after 5 days by SRB assay; assay type: functional, cell-based; summary of the method: as §3
[7] = Aqueous solubility of the compound; assay type: physicochemical; details: buffer
[8] = tested on: SW-620; test: Cytotoxicity against human SW620 cells incubated for 4 hrs under aerobic condition followed by compound washout and measured after 5 days by SRB assay; assay type: cell-based; summary of the method: as §3
[9] = tested on: MDA-MB-468; test: Cytotoxicity against human MDA-MB-468 cells incubated for 4 hrs under aerobic condition followed by compound washout and measured after 5 days by SRB assay; assay type: cell-based; summary of the method: as §3
[10] = Electrochemical behavior of the compound assessed as one-elctron reduction potential at 50 uM in pH 7 deaerated phosphate buffered by pulse radiolysis
[11] = Ratio of test compound IC50 to floxuridine IC50 for human SW620 cells incubated for 4 hrs under aerobic condition followed by compound washout and measured after 5 days by SRB assay; assay type: ADME, cell-based, SW-620; details: read-out: Ratio IC50
Summary of the method: (§4)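 Deactivation ratio: aerobic antiproliferative IC50 of the prodrug divided by aerobic IC50 of the parent cytotoxin control (floxuridine). IC50 values were means ± std dev, n = 3, determined in MDA-MB-468 triple-negative breast or SW620 colon cancer cells.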

[12] = Ratio of test compound IC50 to floxuridine IC50 for human MDA-MB-468 cells incubated for 4 hrs under aerobic condition followed by compound washout and measured after 5 days by SRB assay; assay type: ADME, cell-based; details: read-out: Ratio IC50; summary of the method: as §4
[13] = Electrochemical behavior of the compound assessed as one-elctron reduction potential at 0.42 uM in tert-butanol by pulse radiolysis

| SMILES | selectivity ratio at 4 h [1] | selectivity ratio at 4 h [2] | Ratio IC50 [3] | IC50 [4] | Ratio IC50 [5] | IC50 [6] | solubility [7] | IC50 [8] | IC50 [9] | Activity [10] | selectivity ratio at 4 h [11] | selectivity ratio at 4 h [12] | Activity [13] |
| --- | --- | --- | --- | --- | --- | --- | --- | --- | --- | --- | --- | --- | --- |
| Cc1cc(C)c(/C=C(\C(=O)Nc2ccc(N(CCCl)CCCl)cc2)c2ccccc2[N+](=O)[O-])[nH]1 | 6.3 | 8.3 | 1.1 | 12.7 µM | <1 | 7.38 µM | Insoluble | 11.5 µM | 8.31 µM | – | – | – | – |
| Cc1cc(C)c(/C=C(\C(=O)OC[C@H]2O[C@@H](n3cc(F)c(=O)[nH]c3=O)C[C@@H]2O)c2ccccc2[N+](=O)[O-])[nH]1 | – | – | <1 | 14 µM | 1.3 | 248 µM | – | 18.7 µM | 83.9 µM | -509 mV | 19.4 | 3.1 | – |
| Cc1cc(C)c(/C=C(\C(=O)Nc2ccc(N(CCO)CCO)cc2)c2ccccc2[N+](=O)[O-])[nH]1 | – | – | – | – | – | – | – | – | – | – | – | – | -550 mV |
| Cn1c(COP(=O)(NCCBr)NCCBr)cnc1[N+](=O)[O-] [EVOFOSFAMIDE] | – | – | 710 | 0.052 µM | 396 | 0.0062 µM | – | 20.6 µM | 4.4 µM | – | – | – | – |
| O=c1[nH]c(=O)n([C@H]2C[C@H](O)[C@@H](CO)O2)cc1F [FLOXURIDINE] | – | – | <1 | 1.48 µM | <1 | 45.5 µM | – | 0.96 µM | 27.4 µM | – | – | – | – |
| N[C@@H](Cc1ccc(N(CCCl)CCCl)cc1)C(=O)O [MELPHALAN] | – | – | 1.2 | 1.22 µM | 1.5 | 0.81 µM | – | 1.81 µM | 1 µM | – | – | – | – |
| Nc1n[n+]([O-])c2ccccc2[n+]1[O-] [TIRAPAZAMINE] | – | – | 81 | 1.2 µM | 76 | 1.3 µM | – | 91 µM | 105 µM | – | – | – | – |
